Data from ChEMBL document CHEMBL1641444, “Synthesis and evaluation of 6-[1-(2-[(18)F]fluoro-3-pyridyl)-5-methyl-1H-1,2,3-triazol-4-yl]quinoline for positron emission tomography imaging of the metabotropic glutamate receptor type 1 in brain” (Bioorg Med Chem, 2011).

How the values were obtained:
Blood [1] = experiment: Biodistribution in blood of Sprague-Dawley rat at 17 MBq, iv after 5 mins by dissection method; type: ADME, organism-based; conditions: in vivo
Method in brief: (§1)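 The [18F]ligand was given to rats as a saline solution (average 17 MBq, about 0.11 nmol) via the tail vein. Three rats per time point were killed by cervical dislocation at 5, 15 and 30 min. Dissected tissues were gamma-counted with decay correction, and results are expressed as % injected dose per gram of wet tissue.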

Heart [2] = experiment: Biodistribution in heart of Sprague-Dawley rat at 17 MBq, iv after 5 mins by dissection method; type: ADME, organism-based; conditions: in vivo; method in brief: as §1
Liver [3] = experiment: Biodistribution in liver of Sprague-Dawley rat at 17 MBq, iv after 5 mins by dissection method; type: ADME, organism-based; conditions: in vivo
Method in brief: (§2)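 [¹⁸F]7a in saline (average 17 MBq/200 µL, 0.11 nmol) was given by tail vein. Rats were killed by cervical dislocation at 5, 15 or 30 min, with three rats per time point. Tissue radioactivity was measured by gamma counting, decay-corrected and expressed as %ID per gram of wet tissue.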

Spleen = experiment: Biodistribution in spleen of Sprague-Dawley rat at 17 MBq, iv after 5 mins by dissection method; type: ADME, organism-based; conditions: in vivo; method in brief: as §2
[4] = Biodistribution in small intestine of Sprague-Dawley rat at 17 MBq, iv after 5 mins by dissection method; type: ADME, organism-based; conditions: in vivo; method in brief: as §2
Pancreas = experiment: Biodistribution in pancreas of Sprague-Dawley rat at 17 MBq, iv after 5 mins by dissection method; type: ADME, organism-based; conditions: in vivo; method in brief: as §2
[5] = Biodistribution in whole brain of Sprague-Dawley rat at 17 MBq, iv after 5 mins by dissection method; type: ADME, organism-based; conditions: in vivo; method in brief: as §2
Thalamus [6] = experiment: Biodistribution in thalamus of Sprague-Dawley rat at 17 MBq, iv after 5 mins by dissection method; type: ADME, organism-based; conditions: in vivo; method in brief: as §2
Striatum = experiment: Biodistribution in striatum of Sprague-Dawley rat at 17 MBq, iv after 5 mins by dissection method; type: ADME, organism-based; conditions: in vivo; method in brief: as §2
Blood [7] = experiment: Biodistribution in blood of Sprague-Dawley rat at 17 MBq, iv after 15 mins by dissection method; type: ADME, organism-based; conditions: in vivo, 0.25 h; method in brief: as §1
Heart [8] = experiment: Biodistribution in heart of Sprague-Dawley rat at 17 MBq, iv after 15 mins by dissection method; type: ADME, organism-based; conditions: in vivo, 0.25 h; method in brief: as §1
Muscle tissue = experiment: Biodistribution in muscle of Sprague-Dawley rat at 17 MBq, iv after 15 mins by dissection method; type: ADME, organism-based; conditions: in vivo, 0.25 h; method in brief: as §2
[9] = Biodistribution in whole brain of Sprague-Dawley rat at 17 MBq, iv after 15 mins by dissection method; type: ADME, organism-based; conditions: in vivo, 0.25 h; method in brief: as §2
Liver [10] = experiment: Biodistribution in liver of Sprague-Dawley rat at 17 MBq, iv after 30 mins by dissection method; type: ADME, organism-based; conditions: in vivo, 0.5 h; method in brief: as §2
[11] = Biodistribution in small intestine of Sprague-Dawley rat at 17 MBq, iv after 30 mins by dissection method; type: ADME, organism-based; conditions: in vivo, 0.5 h; method in brief: as §2
[12] = Biodistribution in whole brain of Sprague-Dawley rat at 17 MBq, iv after 30 mins by dissection method; type: ADME, organism-based; conditions: in vivo, 0.5 h; method in brief: as §2
Thalamus [13] = experiment: Biodistribution in thalamus of Sprague-Dawley rat at 17 MBq, iv after 30 mins by dissection method; type: ADME, organism-based; conditions: in vivo, 0.5 h; method in brief: as §2
[14] = Biodistribution in olfactory bulb of Sprague-Dawley rat at 17 MBq, iv after 30 mins by dissection method; type: ADME, organism-based; conditions: in vivo, 0.5 h; method in brief: as §2
[15] = Biodistribution in pons-medulla of Sprague-Dawley rat at 17 MBq, iv after 30 mins by dissection method; type: ADME, organism-based; conditions: in vivo, 0.5 h; method in brief: as §2
[16] = Fraction unbound in Sprague-Dawley rat plasma after 15 mins by ultra-filtration method; type: ADME; conditions: 0.25 h
Method in brief: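 Plasma protein binding was measured by ultrafiltration. Blood was spun at 3900 rpm for 5 min at 4 °C to obtain plasma. 40 µL of plasma was centrifuged in a filter unit at 2000 rpm for 15 min at 25 °C, and a saline control was run the same way. Free fraction was taken as ultrafiltrate/plasma radioactivity, corrected for a stick factor.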

[17] = Octanol-sodium phosphate buffer partition coefficient, log D of the compound at pH 7.4; type: physicochemical
Method in brief: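 [¹⁸F]7a (radiochemical purity 100%, about 150,000 cpm) was mixed with n-octanol (3.0 g) and 0.1 M sodium phosphate buffer pH 7.40 (3.0 g). The mix was vortexed for 3 min at room temperature, then centrifuged at 3500 rpm for 5 min. Assays were run in triplicate.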

[18] = Ratio of drug uptake in Sprague-Dawley rat cerebral cortex to medulla at 17 MBq, iv after 10 to 15 mins by small-animal PET; conditions: in vivo
[19] = test system: Cerebellum (Mus musculus); experiment: Metabolic stability in cerebellum of mouse assessed as reduction of parent compound level at 3.7 MBq, iv after 15 mins by HPLC analysis; set-up: scale not given: the % may be the effect or the level left; conditions: in vivo, 0.25 h
[20] = test system: Cerebellum (Mus musculus); experiment: Metabolic stability in cerebellum of mouse assessed as reduction of parent compound level at 3.7 MBq, iv after 30 mins by HPLC analysis; set-up: scale not given: the % may be the effect or the level left; conditions: in vivo, 0.5 h

Drug uptake (Blood [1]): 0.38 % ID/g | Drug uptake (Heart [2]): 0.47 % ID/g | Drug uptake (Liver [3]): 2.3 % ID/g | Drug uptake (Spleen): 0.43 % ID/g | Drug uptake [4]: 3.06 % ID/g | Drug uptake (Pancreas): 0.75 % ID/g | Drug uptake [5]: 0.52 % ID/g | Drug uptake (Thalamus [6]): 0.73 % ID/g | Drug uptake (Striatum): 0.54 % ID/g | Drug uptake (Blood [7]): 0.26 % ID/g | Drug uptake (Heart [8]): 0.24 % ID/g | Drug uptake (Muscle tissue): 0.14 % ID/g | Drug uptake [9]: 0.23 % ID/g | Drug uptake (Liver [10]): 1.93 % ID/g | Drug uptake [11]: 1.74 % ID/g | Drug uptake [12]: 0.11 % ID/g | Drug uptake (Thalamus [13]): 0.1 % ID/g | Drug uptake [14]: 0.1 % ID/g | Drug uptake [15]: 0.13 % ID/g | Activity [16]: 8.5% | logD [17]: 2.53 | Ratio [18]: 1.31 | Stability [19]: 91% | Stability [20]: 67%
SMILES: Cc1c(-c2ccc3ncccc3c2)nnn1-c1cccnc1[18F]
